# Source: ChEMBL document CHEMBL1152173, “Synthesis and in vitro evaluation of the antifungal activities of dihydropyrimidinones” (2008)
# Activity calls are given as the source filed them. No cut-off for these calls is given here.
# What was measured:
# Aspergillus niger [1] = assay: Antifungal activity against Aspergillus niger assessed as radial growth at 7% after 24 hrs by poison food technique of Flack relative to control; type: functional
# Trichoderma koningii [2] = assay: Antifungal activity against Trichoderma koningii assessed as radial growth at 5% after 72 hrs by poison food technique of Flack relative to control; type: functional
# How it was run: (§1)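 Acetone stock added to molten sterilized PDA to final 0.5–7%, plated in 90 mm dishes with compound-free plates as control. Each plate was inoculated with a 9 mm disc from a 4-day-old culture, incubated at 25 ± 1 °C, and colony diameter measured at 24 h intervals. % inhibition = (control − treatment)/control × 100; three replicates averaged.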
# Trichoderma koningii [3] = assay: Antifungal activity against Trichoderma koningii assessed as radial growth at 7% after 72 hrs by poison food technique of Flack relative to control; type: functional; how it was run: as §1
# Aspergillus niger [4] = assay: Antifungal activity against Aspergillus niger assessed as radial growth at 0.5% after 24 hrs by poison food technique of Flack relative to control; type: functional
# Trichoderma hamatum [5] = assay: Antifungal activity against Trichoderma hamatum assessed as radial growth at 7% after 48 hrs by poison food technique of Flack relative to control; type: functional; how it was run: as §1
# Trichoderma koningii [6] = assay: Antifungal activity against Trichoderma koningii assessed as radial growth at 5% after 48 hrs by poison food technique of Flack relative to control; type: functional; how it was run: as §1
# Trichoderma hamatum [7] = assay: Antifungal activity against Trichoderma hamatum assessed as radial growth at 0.5% after 72 hrs by poison food technique of Flack relative to control; type: functional
# Trichoderma koningii [8] = assay: Antifungal activity against Trichoderma koningii assessed as radial growth at 0.5% after 72 hrs by poison food technique of Flack relative to control; type: functional; how it was run: as §1
# Trichoderma koningii [9] = assay: Antifungal activity against Trichoderma koningii assessed as radial growth at 5% after 24 hrs by poison food technique of Flack relative to control; type: functional; how it was run: as §1
# Trichoderma koningii [10] = assay: Antifungal activity against Trichoderma koningii assessed as radial growth at 3% after 72 hrs by poison food technique of Flack relative to control; type: functional; how it was run: as §1
# Aspergillus niger [11] = assay: Antifungal activity against Aspergillus niger assessed as radial growth at 1% after 72 hrs by poison food technique of Flack relative to control; type: functional
# Trichoderma koningii [12] = assay: Antifungal activity against Trichoderma koningii assessed as radial growth at 0.5% after 48 hrs by poison food technique of Flack relative to control; type: functional; how it was run: as §1
# Trichoderma hamatum [13] = assay: Antifungal activity against Trichoderma hamatum; type: functional
# Aspergillus niger [14] = assay: Antifungal activity against Aspergillus niger assessed as radial growth at 0.5% after 48 hrs by poison food technique of Flack relative to control; type: functional
# Aspergillus niger [15] = assay: Antifungal activity against Aspergillus niger assessed as radial growth at 3% after 72 hrs by poison food technique of Flack relative to control; type: functional
# Trichoderma hamatum [16] = assay: Antifungal activity against Trichoderma hamatum assessed as radial growth at 5% after 24 hrs by poison food technique of Flack relative to control; type: functional; how it was run: as §1
# Trichoderma hamatum [17] = assay: Antifungal activity against Trichoderma hamatum assessed as radial growth at 1% after 24 hrs by poison food technique of Flack relative to control; type: functional
# Trichoderma hamatum [18] = assay: Antifungal activity against Trichoderma hamatum assessed as radial growth at 7% after 24 hrs by poison food technique of Flack relative to control; type: functional; how it was run: as §1
# Trichoderma koningii [19] = assay: Antifungal activity against Trichoderma koningii assessed as radial growth at 7% after 24 hrs by poison food technique of Flack relative to control; type: functional; how it was run: as §1
# Trichoderma hamatum [20] = assay: Antifungal activity against Trichoderma hamatum assessed as radial growth at 0.5% after 48 hrs by poison food technique of Flack relative to control; type: functional
# Aspergillus niger [21] = assay: Antifungal activity against Aspergillus niger assessed as radial growth at 3% after 24 hrs by poison food technique of Flack relative to control; type: functional
# Aspergillus niger [22] = assay: Antifungal activity against Aspergillus niger assessed as radial growth at 1% after 48 hrs by poison food technique of Flack relative to control; type: functional
# Trichoderma hamatum [23] = assay: Antifungal activity against Trichoderma hamatum assessed as radial growth at 3% after 48 hrs by poison food technique of Flack relative to control; type: functional
# Trichoderma koningii [24] = assay: Antifungal activity against Trichoderma koningii assessed as radial growth at 1% after 48 hrs by poison food technique of Flack relative to control; type: functional; how it was run: as §1
# Trichoderma koningii [25] = assay: Antifungal activity against Trichoderma koningii; type: functional
# Aspergillus niger [26] = assay: Antifungal activity against Aspergillus niger assessed as radial growth at 5% after 72 hrs by poison food technique of Flack relative to control; type: functional
# Trichoderma koningii [27] = assay: Antifungal activity against Trichoderma koningii assessed as radial growth at 3% after 48 hrs by poison food technique of Flack relative to control; type: functional; how it was run: as §1
# Trichoderma hamatum [28] = assay: Antifungal activity against Trichoderma hamatum assessed as radial growth at 7% after 72 hrs by poison food technique of Flack relative to control; type: functional; how it was run: as §1
# Aspergillus niger [29] = assay: Antifungal activity against Aspergillus niger; type: functional
# Trichoderma hamatum [30] = assay: Antifungal activity against Trichoderma hamatum assessed as radial growth at 3% after 24 hrs by poison food technique of Flack relative to control; type: functional
# Aspergillus niger [31] = assay: Antifungal activity against Aspergillus niger assessed as radial growth at 1% after 24 hrs by poison food technique of Flack relative to control; type: functional
# Trichoderma hamatum [32] = assay: Antifungal activity against Trichoderma hamatum assessed as radial growth at 7% after 24 hrs by poison food technique of Flack; type: functional, organism-based
# How it was run: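 Poisoned-food method: acetone stock mixed into molten sterilized potato dextrose agar to final 0.5, 1, 3, 5 or 7%, poured into 90 mm plates. Plates were inoculated with a 9 mm mycelial disc from a 4-day-old pure culture and incubated at 25 ± 1 °C. Colony diameter (mm) was read every 24 h; mean of three replicates.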
# Trichoderma hamatum [33] = assay: Antifungal activity against Trichoderma hamatum assessed as radial growth at 5% after 48 hrs by poison food technique of Flack relative to control; type: functional; how it was run: as §1
# Aspergillus niger [34] = assay: Antifungal activity against Aspergillus niger assessed as radial growth at 0.5% after 72 hrs by poison food technique of Flack relative to control; type: functional
# Trichoderma hamatum [35] = assay: Antifungal activity against Trichoderma hamatum assessed as radial growth at 1% after 72 hrs by poison food technique of Flack relative to control; type: functional
# Aspergillus niger [36] = assay: Antifungal activity against Aspergillus niger assessed as radial growth at 5% after 24 hrs by poison food technique of Flack relative to control; type: functional
# Trichoderma koningii [37] = assay: Antifungal activity against Trichoderma koningii assessed as radial growth at 3% after 24 hrs by poison food technique of Flack relative to control; type: functional; how it was run: as §1
# Aspergillus niger [38] = assay: Antifungal activity against Aspergillus niger assessed as radial growth at 3% after 48 hrs by poison food technique of Flack relative to control; type: functional
# Trichoderma koningii [39] = assay: Antifungal activity against Trichoderma koningii assessed as radial growth at 0.5% after 24 hrs by poison food technique of Flack relative to control; type: functional; how it was run: as §1
# Trichoderma hamatum [40] = assay: Antifungal activity against Trichoderma hamatum assessed as radial growth at 0.5% after 24 hrs by poison food technique of Flack relative to control; type: functional
# Aspergillus niger [41] = assay: Antifungal activity against Aspergillus niger assessed as radial growth at 7% after 48 hrs by poison food technique of Flack relative to control; type: functional
# Trichoderma hamatum [42] = assay: Antifungal activity against Trichoderma hamatum assessed as radial growth at 3% after 72 hrs by poison food technique of Flack relative to control; type: functional
# Trichoderma hamatum [43] = assay: Antifungal activity against Trichoderma hamatum assessed as radial growth at 5% after 72 hrs by poison food technique of Flack relative to control; type: functional; how it was run: as §1
# Trichoderma hamatum [44] = assay: Antifungal activity against Trichoderma hamatum assessed as radial growth at 1% after 48 hrs by poison food technique of Flack relative to control; type: functional
# Trichoderma koningii [45] = assay: Antifungal activity against Trichoderma koningii assessed as radial growth at 1% after 24 hrs by poison food technique of Flack relative to control; type: functional; how it was run: as §1
structure (smiles),measurement,setting,value
CCOC(=O)C1=C(C)NC(=O)NC1c1ccccc1 (stereo not given),inhibition (INH),Aspergillus niger [1],100%
same,inhibition (INH),Trichoderma koningii [2],91.53%
same,inhibition (INH),Trichoderma koningii [3],95.52%
same,inhibition (INH),Aspergillus niger [4],0%
same,inhibition (INH),Trichoderma hamatum [5],100%
same,inhibition (INH),Trichoderma koningii [6],100%
same,inhibition (INH),Trichoderma hamatum [7],2.46%
same,inhibition (INH),Trichoderma koningii [8],1.59%
same,inhibition (INH),Trichoderma koningii [9],100%
same,inhibition (INH),Trichoderma koningii [10],70.18%
same,inhibition (INH),Aspergillus niger [11],0%
same,inhibition (INH),Trichoderma koningii [12],18.25%
same,MIC,Trichoderma hamatum [13],0.025 µg/mL
same,inhibition (INH),Aspergillus niger [14],0%
same,inhibition (INH),Aspergillus niger [15],54.34%
same,inhibition (INH),Trichoderma hamatum [16],100%
same,inhibition (INH),Trichoderma hamatum [17],24.96%
same,inhibition (INH),Trichoderma hamatum [18],100%
same,inhibition (INH),Trichoderma koningii [19],100%
same,inhibition (INH),Trichoderma hamatum [20],32.99%
same,inhibition (INH),Aspergillus niger [21],69.44%
same,inhibition (INH),Aspergillus niger [22],0%
same,inhibition (INH),Trichoderma hamatum [23],72.02%
same,inhibition (INH),Trichoderma koningii [24],20.63%
same,MIC,Trichoderma koningii [25],0.025 µg/mL
same,inhibition (INH),Aspergillus niger [26],73.29%
same,inhibition (INH),Trichoderma koningii [27],62.31%
same,inhibition (INH),Trichoderma hamatum [28],100%
same,MIC,Aspergillus niger [29],0.025 µg/mL
same,inhibition (INH),Trichoderma hamatum [30],82.12%
same,inhibition (INH),Aspergillus niger [31],30.55%
same,Activity,Trichoderma hamatum [32],Active
same,inhibition (INH),Trichoderma hamatum [33],96.89%
same,inhibition (INH),Aspergillus niger [34],0%
same,inhibition (INH),Trichoderma hamatum [35],12.34%
same,inhibition (INH),Aspergillus niger [36],84.72%
same,inhibition (INH),Trichoderma koningii [37],100%
same,inhibition (INH),Aspergillus niger [38],52.83%
same,inhibition (INH),Trichoderma koningii [39],5.66%
same,inhibition (INH),Trichoderma hamatum [40],11.32%
same,inhibition (INH),Aspergillus niger [41],79.36%
same,inhibition (INH),Trichoderma hamatum [42],63.38%
same,inhibition (INH),Trichoderma hamatum [43],93.2%
same,inhibition (INH),Trichoderma hamatum [44],21.94%
same,inhibition (INH),Trichoderma koningii [45],12.09%
